The values that follow come from ChEMBL document CHEMBL4513216, “Probing the Open Global Health Chemical Diversity Library for Multistage-Active Starting Points for Next-Generation Antimalarials” (ACS Infect Dis, 2020).

SMILES strings stand for the structures.

This data set is described as follows: Toxicity liver stage against HepG2, at 10uM. The format is cell-based. Further details: test concentration 10 uM, cell line HepG2-A16-CD81EGFP. The following applies: human, HepG2-A16-CD81EGFP cells; read-out: INHIBITION
Summed up: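 Uninfected HepG2-A16-CD81EGFP cells, 3 × 10^3 per well, 1536-well, plated on prespotted compound at 10 μM final, parasite-free screening media added to match infected plates; puromycin 10 μM positive, DMSO 0.5% negative; run in parallel with 48 h PbLuc assay at 37 °C, 5% CO2; viability by CellTiter-Glo luminescence, normalized to controls.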
Take `CCNC(=O)N1CCC(c2ccccc2)C1` (stereo unspecified): the cytotoxicity at 10 µM is -3.57%.

For the compound `NC(=O)CN1C(=O)CO[C@H]2CN(Cc3ccc(Cl)cc3)C[C@H]21`, the cytotoxicity at 10 µM was 13%.

For `COc1cccc(CN2CC[C@H](c3nnc(C)o3)C2)c1`, the cytotoxicity at 10 µM was -0.902%.

Consider `CC1CCN(C(=O)c2cnc3cc(C(=O)N(C)C)n(C)c3c2)CC1`, for which the cytotoxicity at 10 µM was 6.14%.

For the compound `CCCC(O)CN1CCC(=O)N(Cc2ccccc2)Cc2ccccc21` (stereo unspecified), the cytotoxicity at 10 µM was found to be 5.24%.

In the case of `CSCC[C@H](NC(=O)Cn1ccc2ccc(Cl)cc21)C(=O)O`, the cytotoxicity at 10 µM is 6.59%.

In the case of `COc1ccc2nnc(CCCC(=O)NCCc3ccccc3)n2n1`, the cytotoxicity at 10 µM is -5.11%.

As to `Cc1c(Cl)cccc1S(=O)(=O)NCC(O)c1cccn1C` (stereo unspecified), the cytotoxicity at 10 µM is -5.15%.

Turning to `Cc1cc(F)ccc1C(=O)N1C[C@@H]2COC[C@]2(COCC2CC2)C1`, the cytotoxicity at 10 µM is -146%.

On to `O=C(NC1CCc2c(ccc(=O)n2CC2CC2)C1)c1ccsc1` (stereo unspecified), for which the cytotoxicity at 10 µM is -4.48%.

For `COc1cc(N2CC[C@@H](OC)[C@@H]2Cc2ccccc2)ncn1`, the cytotoxicity at 10 µM was -138%.

As to `O=C(Cc1ccccn1)N1CCC2(CCCN(CC3CCOCC3)C2)C1` (stereo unspecified), the cytotoxicity at 10 µM was -122%.

Consider `COc1nn(C)c2c1CCCN(S(=O)(=O)c1cccc(F)c1)C2`, for which the cytotoxicity at 10 µM is -129%.

In the case of `O=C(c1cscn1)N1CC[C@@H]2[C@@H]1CCN2c1ccccn1`, the cytotoxicity at 10 µM worked out at 5.95%.

Regarding `CN(C)C(=O)N1CCC2(CC1)COCCN(c1ncccn1)C2`, the cytotoxicity at 10 µM was determined as 8.42%.

Regarding `Cc1ccc(C(=O)N2CCc3ncnc(C)c3CC2)o1`, the cytotoxicity at 10 µM was 7.89%.

Take `c1coc(CN2CC[C@@H]3O[C@@H](COCC4CCOCC4)CC[C@@H]32)c1`: the cytotoxicity at 10 µM is -142%.

As for `COCC1COCCC12CCN(C(=O)CCc1ccccc1C)CC2` (stereo unspecified), the cytotoxicity at 10 µM was -1.52%.

In the case of `Cc1cc(F)ccc1NC(=O)Cn1cc(C(=O)O)ccc1=O`, the cytotoxicity at 10 µM is -0.555%.

For `COCCN(C)C(=O)c1ccccc1-n1cc(CN(C)C)cn1`, the cytotoxicity at 10 µM is -29.5%.

`COCC(=O)N1CCCC(Cc2cnc(-c3c(C)n[nH]c3C)cn2)C1` (stereo unspecified): the cytotoxicity at 10 µM is -4.51%.

For the compound `Cc1nc2ccccn2c1CC(=O)N[C@@H]1CCC[C@@H](N2CCCC2)[C@@H]1O`, the cytotoxicity at 10 µM is -5.13%.

For `CCN(Cc1ccccc1)C(=O)c1cc(C2CCCN2C)ccn1` (stereo unspecified), the cytotoxicity at 10 µM is -14.2%.

On to `Cc1ccccc1C(=O)N1CCC(n2nnc3cc(F)ccc32)CC1`, for which the cytotoxicity at 10 µM came to 3.94%.

Consider `NS(=O)(=O)CCNC(=O)CCc1cc(Br)cs1`, for which the cytotoxicity at 10 µM was -3.39%.

As for `CCOC(=O)N1CCC(C(=O)Nc2nnc(C(F)(F)F)[nH]2)CC1`, the cytotoxicity at 10 µM was -6.01%.

As to `CC(CN1CCOCC1)NC(=O)Nc1cccnc1-n1cccn1` (stereo unspecified), the cytotoxicity at 10 µM is -1.7%.

Take `CS(=O)(=O)NC1CCN(C(=O)NCC2CCCO2)CC1` (stereo unspecified): the cytotoxicity at 10 µM is -1.9%.

As to `NC(=O)COCCNC(=O)Nc1sc2ccccc2c1Cl`, the cytotoxicity at 10 µM is 8.81%.

Regarding `CN(CCSc1nncn1CC(F)(F)F)c1ccccc1`, the cytotoxicity at 10 µM is -1.86%.

`CC(C)CC(NC(=O)CN(C)C(=O)c1ccco1)c1cccs1` (stereo unspecified): the cytotoxicity at 10 µM is -1.24%.

As for `CCN(Cc1ccccn1)C1CCN(c2ccccc2)C1=O` (stereo unspecified), the cytotoxicity at 10 µM came to 4.34%.

For the compound `Cc1cccc(N2CCN(C(=O)CNCCn3cc(C)cn3)CC2)c1`, the cytotoxicity at 10 µM was -2.83%.

In the case of `CN(C)c1cccc(C(=O)Nc2cnn(Cc3ccccn3)c2)c1`, the cytotoxicity at 10 µM amounted to 4.81%.

For the compound `CCCc1noc(C(C)N(CC)Cc2ccco2)n1` (stereo unspecified), the cytotoxicity at 10 µM turned out to be 7.3%.

As to `Cc1nc(CSCCC(=O)NCCNC(=O)OC(C)(C)C)cs1`, the cytotoxicity at 10 µM is -2.3%.

Regarding `CN(C1CCCCC1)S(=O)(=O)NC1CCN(c2ncccn2)CC1`, the cytotoxicity at 10 µM was 6.99%.

With `CC(C)Nc1cccc(C(=O)NCC(O)c2ccc(F)cc2F)c1` (stereo unspecified), the cytotoxicity at 10 µM is 14.8%.

Turning to `CCOCCC1(CNC(=O)c2ccc(C)nc2)CCCC1`, the cytotoxicity at 10 µM was determined as 7.25%.

For the compound `CN(C)c1ncccc1C(=O)N1CCN(C2=NCC(C)(C)S2)CC1`, the cytotoxicity at 10 µM was 5.03%.

Consider `Cc1cccn2c(=O)cc(CN3CCCC3Cn3cncn3)nc12` (stereo unspecified), for which the cytotoxicity at 10 µM was 0.714%.

As for `C[S+]([O-])c1nncn1CC(=O)c1ccc(OC(F)F)cc1` (stereo unspecified), the cytotoxicity at 10 µM was -8.56%.

Consider `Cc1cnn(CC2CN(CCS(C)(=O)=O)CCO2)c1` (stereo unspecified), for which the cytotoxicity at 10 µM was -2.25%.

Turning to `Cc1cc(CNC(=O)[C@H]2CCCCN2C(=O)OC(C)(C)C)on1`, the cytotoxicity at 10 µM is -0.82%.

Regarding `Cc1cc(C)c(C(=O)Nc2cccc(CN3CCC(CO)CC3)c2)o1`, the cytotoxicity at 10 µM is -140%.

Turning to `CCNC(=O)CN1CCN(c2ccnc3c(F)ccc(F)c23)CC1`, the cytotoxicity at 10 µM was found to be 11.7%.

For the compound `NC(=O)c1cnc(NC2CCN(c3ccccc3)CC2)c(Cl)c1`, the cytotoxicity at 10 µM is 6.07%.

Turning to `Cc1c(NCC(C)(C)C)cccc1C(=O)NCc1ncnn1C`, the cytotoxicity at 10 µM was -3.53%.

With `OCCN1CCC(CNCc2ccc(Br)cc2)CC1`, the cytotoxicity at 10 µM was -8.29%.

Consider `CCN(CC)C(=O)CN(C)C(=O)c1cc(-c2cccc(Cl)c2)no1`, for which the cytotoxicity at 10 µM was found to be 4.28%.

On to `NC(=O)CN1CCC(NC(=O)N2CCCC2c2ccsc2)CC1` (stereo unspecified), for which the cytotoxicity at 10 µM was 1.91%.

On to `CCN(C(C)=O)c1nc(CN2CCN(c3nccs3)CC2)cs1`, for which the cytotoxicity at 10 µM is -6.01%.

As to `CC(=O)NCCNC(=O)NCCc1c(C)cc(C)cc1C`, the cytotoxicity at 10 µM was 6.02%.

As for `CCS(=O)(=O)NCCCNc1ncnc2cc(F)c(F)cc12`, the cytotoxicity at 10 µM was found to be 9.29%.

In the case of `COc1ccccc1C(C)(C)NC(=O)NC1CCC(O)CC1` (stereo unspecified), the cytotoxicity at 10 µM is -3.6%.

Regarding `CN(CC(N)=O)C(=O)c1cn(-c2ccc(Br)cc2)cn1`, the cytotoxicity at 10 µM is 6.85%.

In the case of `CCc1nsc(NC2CCCn3nc(CC)nc32)n1` (stereo unspecified), the cytotoxicity at 10 µM is 16.2%.

In the case of `OC(CN1CCN(c2ncccn2)CC1)c1cccc(F)c1` (stereo unspecified), the cytotoxicity at 10 µM amounted to 2.4%.

For `COc1ccc(NC(=O)C(c2cccc(F)c2)N2CCOCC2)cc1` (stereo unspecified), the cytotoxicity at 10 µM amounted to 2.42%.

`Cc1nn(C)c(C)c1CN(Cc1cccn1-c1ncccn1)C(C)C`: the cytotoxicity at 10 µM was -0.316%.

Consider `OCC1CCCCN1Cc1nc(Cc2cccc(F)c2)no1` (stereo unspecified), for which the cytotoxicity at 10 µM is -137%.

Take `Cc1cc(C[C@@H]2COC[C@@H]2NC(=O)CN2CCCCCC2)on1`: the cytotoxicity at 10 µM stood at 1.29%.

`CCc1ccc(CN(C)Cc2cnc(S(=O)(=O)CC)n2CCOC)cc1`: the cytotoxicity at 10 µM is -2.19%.

For `Cc1nc(-c2nnc(SCC(=O)O)n2C(C)c2ccccc2)co1` (stereo unspecified), the cytotoxicity at 10 µM was -6.3%.

As for `Cc1cc(CN2CCC(CNC(=O)c3ccc4[nH]cnc4c3)C2)[nH]n1` (stereo unspecified), the cytotoxicity at 10 µM was -145%.

`C[C@@H]1CN(C(=O)C2CCS(=O)(=O)CC2)C[C@@]1(O)C1CC1`: the cytotoxicity at 10 µM turned out to be 3.99%.

Consider `CCC[C@H]1CN(CCS(C)(=O)=O)C[C@@H]1NC(=O)c1ccccc1F`, for which the cytotoxicity at 10 µM was -5.88%.

Consider `COc1ccccc1OCc1cc(C(=O)N2CCCCCC2CO)n[nH]1` (stereo unspecified), for which the cytotoxicity at 10 µM is -2.48%.

In the case of `O=C(NCCc1cnccn1)c1cccc(S(=O)(=O)NC2CCOC2)c1` (stereo unspecified), the cytotoxicity at 10 µM came to 6.3%.

For the compound `Cc1nn(C)c(Cl)c1C1CCCN1Cc1nnc(C2CC2)o1` (stereo unspecified), the cytotoxicity at 10 µM was -6.18%.

As to `Cc1ccccc1SCC(=O)NS(=O)(=O)c1ccc2c(c1)OCCO2`, the cytotoxicity at 10 µM is -1.22%.

Turning to `Cc1cc(NC(=O)CN2CCC(N(C)Cc3ncc(C)o3)C2)n(C)n1` (stereo unspecified), the cytotoxicity at 10 µM was -6.49%.

For `Cn1ccc(C(=O)NCc2ccc(N3CCOCC3)nc2)cc1=O`, the cytotoxicity at 10 µM is -14.3%.

As to `Cc1ncccc1CNCC1CCN(CC(C)O)CC1` (stereo unspecified), the cytotoxicity at 10 µM was -5.59%.

Regarding `COCCN(C)C(C)c1cccc(S(N)(=O)=O)c1` (stereo unspecified), the cytotoxicity at 10 µM was -28%.

As to `Cc1nc(C2CCCN(C(=O)c3ccc(S(C)(=O)=O)cc3)C2)no1` (stereo unspecified), the cytotoxicity at 10 µM is -11.3%.

As for `Cc1cnn(CC2CCCN2C(=O)c2cc(O)nc3ccccc23)c1` (stereo unspecified), the cytotoxicity at 10 µM is -6.5%.

In the case of `COCCN1CC(C(=O)NCc2cccnc2-n2cccn2)CC1=O` (stereo unspecified), the cytotoxicity at 10 µM was 3.74%.

As for `CC(C)c1nnc2n1CCN(C(=O)COc1ccc(C(N)=O)cc1)C2`, the cytotoxicity at 10 µM came to 0.0102%.

On to `CCC(O)CN1CCN(C(=O)c2cccc3[nH]ncc23)CC1` (stereo unspecified), for which the cytotoxicity at 10 µM is -11.2%.

In the case of `CN(Cc1ccccc1F)C(=O)CS(=O)(=O)Cc1ccc(Cl)c(Cl)c1`, the cytotoxicity at 10 µM was 3.2%.

On to `Cc1cc(C(=O)N[C@H](C)c2onc(-c3cccnc3)c2C(=O)O)c(C)o1`, for which the cytotoxicity at 10 µM turned out to be 1.47%.

Consider `COCC(=O)N1CCC2(CCc3ccc(F)cc32)CC1`, for which the cytotoxicity at 10 µM is -148%.

Regarding `Cc1ccc(CN2Cc3ccnn3CC(C(=O)NCC3CC3)C2)o1` (stereo unspecified), the cytotoxicity at 10 µM is -15.9%.

On to `Cc1nc(CN2C(=O)CCC23CCN(Cc2ccoc2)CC3)cs1`, for which the cytotoxicity at 10 µM is -0.902%.

Turning to `CCn1cncc1CN1CCN(CC2(c3ccc(C)cc3)CC2)CC1`, the cytotoxicity at 10 µM is -10.7%.

`O=C(NCc1cccs1)c1nc2c(o1)CN(CC1CC1)C2`: the cytotoxicity at 10 µM is -2.83%.

`Cc1cc(CN2C[C@@H](N3CCN(C)CC3)[C@H]3OCCC[C@H]32)oc1C`: the cytotoxicity at 10 µM was -132%.

For `Cc1ncsc1CN1C[C@@H](OCc2ccccn2)[C@H]2OCCC[C@H]21`, the cytotoxicity at 10 µM is -141%.

For `COCCO[C@H]1CCN(Cc2cccnc2)[C@H]1Cc1cccnc1`, the cytotoxicity at 10 µM was 0.0623%.

`CC(C)(C)NC(=O)CN1CCNCC1`: the cytotoxicity at 10 µM is -143%.

As to `CN1CCN(C2COC3(CCN(CC4CC4)CC3)C2)CC1` (stereo unspecified), the cytotoxicity at 10 µM is -6.81%.

Take `O=C1CCCN1Cc1nnc2n1CCN(Cc1ccccn1)CC2`: the cytotoxicity at 10 µM was -9.87%.

For `Cn1cccc1C(=O)NC[C@]12COC[C@H]1CN(Cc1nccs1)C2`, the cytotoxicity at 10 µM is -2.74%.

For the compound `COC1COC2(CCN(Cc3cccc(Cl)c3)CC2)C1` (stereo unspecified), the cytotoxicity at 10 µM was -1.31%.

Turning to `Cc1nc(CN2CC3(CCN(c4ncc(F)cn4)C3)CC2=O)cs1` (stereo unspecified), the cytotoxicity at 10 µM came to 3.25%.
